From ChEMBL document CHEMBL4130355, “Development of a series of novel 4-anlinoquinazoline derivatives possessing quinazoline skeleton: Design, synthesis, EGFR kinase inhibitory efficacy, and evaluation of anticancer activities in vitro” (Eur J Med Chem, 2017)
Active and inactive are the calls of the source. The calls are words filed in the database; no cut-off is given here.

Assays:
HepG2 [1] = experiment: Induction of apoptosis in human HepG2 cells assessed as intracellular free Ca2+ levels after 48 hrs by FL1 channel/FACS analysis; format: functional, cell-based
Procedure, shortened: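 HepG2 seeded at 5.0 × 10^5 cells/mL, 24 h at 37 °C in 5% CO2, then treated 48 h (2.5–20 µM). Harvested cells were washed in ice-cold PBS and loaded with 4 µM Fluo-3/AM for 30 min. After trypsinizing, they were washed twice and resuspended in HEPES, and fluorescence was measured in the FL-1 channel by flow cytometry. Values are averages of at least three independent experiments.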

HepG2 [2] = experiment: Induction of apoptosis in human HepG2 cells assessed as caspase-3 activity at 10 uM after 48 hrs by colorimetric assay relative to control; format: functional
Procedure, shortened: (§1)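 After 48 h treatment, HepG2 were rinsed in ice-cold PBS and lysed 1–1.5 h on ice in buffer with 1% DTT. Lysate was spun at 10,000×g for 1 min at 4 °C; supernatant protein was measured by Bradford. Supernatant was mixed with 2× reaction buffer (1% DTT) plus caspase-3 chromogenic peptide substrate, held 4 h at 37 °C, and read at 405 nm.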

HepG2 [3] = experiment: Induction of mitochondrial membrane potential loss in human HepG2 cells assessed as mitochondrial membrane potential levels at 2.5 uM after 48 hrs by rhodamine-123 dye based FACS analysis (reference value: 90.4%); format: functional
[4] = Antiproliferative activity against human CCC-HPF1 cells after 72 hrs by MTT assay; format: ADME, cell-based; conditions: CCC-HPF-1, 72 h
HepG2 [5] = experiment: Cell cycle arrest in human HepG2 assessed as accumulation at G0/G1 phase at 10 uM after 48 hrs by propidium iodide-staining based flow cytometry (reference value: 69.40%); format: functional
Procedure, shortened: (§2)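 HepG2 cells at 5.0 × 10^5/well were grown 24 h, then treated at 0, 2.5, 5.0 or 10.0 µM for 48 h alongside medium-only wells. Cells fixed in 70% ice-cold ethanol for ≥24 h, treated with RNase A at 37 °C for 30 min, then stained with propidium iodide for 30 min at 4 °C in the dark. DNA content read by flow cytometry. Average of at least three experiments.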

HepG2 [6] = experiment: Induction of apoptosis in human HepG2 cells assessed as caspase-3 activity at 5 uM after 48 hrs by colorimetric assay relative to control; format: functional; procedure, shortened: as §1
HepG2 [7] = experiment: Induction of mitochondrial membrane potential loss in human HepG2 cells assessed as mitochondrial membrane potential levels at 5 uM after 48 hrs by rhodamine-123 dye based FACS analysis (reference value: 90.4%); format: functional
HepG2 [8] = experiment: Induction of apoptosis in human HepG2 cells assessed as early apoptotic cells at 2.5 uM after 48 hrs by Annexin V-FITC/propidium iodide double staining-based flow cytometry (reference value: 8.7%); format: functional
HepG2 [9] = experiment: Cell cycle arrest in human HepG2 assessed as accumulation at G0/G1 phase at 5 uM after 48 hrs by propidium iodide-staining based flow cytometry (reference value: 69.40%); format: functional; procedure, shortened: as §2
[10] = biological target: T1, Epidermal growth factor receptor (Homo sapiens, UniProt P00533); conditions: HEK293, at 1 pM
A549 [11] = experiment: Antiproliferative activity against human A549 cells after 72 hrs by MTT assay; format: functional, cell-based; conditions: A549, 72 h
HepG2 [12] = experiment: Antiproliferative activity against human HepG2 cells at 1 uM after 24 hrs by MTT assay realtive to control; format: functional
Procedure, shortened: (§3)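 MTT assay in triplicate wells. Cells (2 × 10^3/well) were attached 24 h, then treated at 0.1, 1, 10, 50 or 100 µM for 24, 48 or 72 h. MTT added for 4 h, SDS solubilisation, absorbance at 570/650 nm. Inhibition = 1 − (OD treated − blank)/(OD control − blank). Reported as mean ± SD of three independent experiments.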

A549 [13] = experiment: Antiproliferative activity against human A549 cells at 50 uM after 24 hrs by MTT assay relative to control; format: functional; procedure, shortened: as §3
HepG2 [14] = experiment: Induction of apoptosis in human HepG2 cells assessed as late apoptotic cells at 2.5 uM after 48 hrs by Annexin V-FITC/propidium iodide double staining-based flow cytometry (reference value: 4.3%); format: functional
HepG2 [15] = experiment: Cell cycle arrest in human HepG2 assessed as accumulation at G2/M phase at 5 uM after 48 hrs by propidium iodide-staining based flow cytometry (reference value: 9.13%); format: functional; procedure, shortened: as §2
HepG2 [16] = experiment: Cell cycle arrest in human HepG2 assessed as accumulation at G2/M phase at 2.5 uM after 48 hrs by propidium iodide-staining based flow cytometry (reference value: 9.13%); format: functional; procedure, shortened: as §2
HepG2 [17] = experiment: Antiproliferative activity against human HepG2 cells at 10 uM after 48 hrs by MTT assay realtive to control; format: functional; procedure, shortened: as §3
HepG2 [18] = experiment: Antiproliferative activity against human HepG2 cells at 100 uM after 72 hrs by MTT assay realtive to control; format: functional; procedure, shortened: as §3
HepG2 [19] = experiment: Induction of apoptosis in human HepG2 cells assessed as convoluted nuclei formation at 2.5 to 20 uM after 48 hrs by Hoechst 33342/propidium iodide double staining based laser scanning confocal microscopy; format: functional, cell-based
Procedure, shortened: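 HepG2 plated at 5.0 × 10^4 cells/well in DMEM with 10% FBS, 24 h at 37 °C, then treated 48 h (2.5–20 µM). After two ice-cold PBS washes, cells were stained with Hoechst 33342/PI mixed 1:1 for 30 min at 37 °C in the dark, washed three times, and imaged by laser scanning confocal microscopy at 200×.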

HepG2 [20] = experiment: Induction of apoptosis in human HepG2 cells assessed as viable cells at 10 uM after 48 hrs by Annexin V-FITC/propidium iodide double staining-based flow cytometry (reference value: 86.4%); format: functional; conditions: HepG2, 48 h, read-out: Activity
HepG2 [21] = experiment: Cytotoxicity against human HepG2 cells at 5 uM after 48 hrs by LDH release assay (reference value: 100%); format: functional
Procedure, shortened: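 HepG2 seeded at 1.0 × 10^5 cells/well, grown 24 h at 37 °C in 5% CO2, then dosed for 48 h. LDH in supernatant read on plate reader per kit. Maximal release (100% cytotoxicity) came from lysis with 2% (V/V) lysate for 1 h at 37 °C; medium-only cells served as natural release. Triplicate, three independent runs.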

HepG2 [22] = experiment: Antiproliferative activity against human HepG2 cells at 1 uM after 48 hrs by MTT assay realtive to control; format: functional; procedure, shortened: as §3
[23] = biological target: T1, Epidermal growth factor receptor; conditions: HEK293, at 0.001 µM
A549 [24] = experiment: Antiproliferative activity against human A549 cells at 1 uM after 24 hrs by MTT assay relative to control; format: functional; procedure, shortened: as §3
HepG2 [25] = experiment: Induction of apoptosis in human HepG2 cells assessed as caspase-3 activity at 20 uM after 48 hrs by colorimetric assay relative to control; format: functional; procedure, shortened: as §1
HepG2 [26] = experiment: Antiproliferative activity against human HepG2 cells at 1 uM after 72 hrs by MTT assay realtive to control; format: functional; procedure, shortened: as §3

T1 sequence (P00533 whole entry): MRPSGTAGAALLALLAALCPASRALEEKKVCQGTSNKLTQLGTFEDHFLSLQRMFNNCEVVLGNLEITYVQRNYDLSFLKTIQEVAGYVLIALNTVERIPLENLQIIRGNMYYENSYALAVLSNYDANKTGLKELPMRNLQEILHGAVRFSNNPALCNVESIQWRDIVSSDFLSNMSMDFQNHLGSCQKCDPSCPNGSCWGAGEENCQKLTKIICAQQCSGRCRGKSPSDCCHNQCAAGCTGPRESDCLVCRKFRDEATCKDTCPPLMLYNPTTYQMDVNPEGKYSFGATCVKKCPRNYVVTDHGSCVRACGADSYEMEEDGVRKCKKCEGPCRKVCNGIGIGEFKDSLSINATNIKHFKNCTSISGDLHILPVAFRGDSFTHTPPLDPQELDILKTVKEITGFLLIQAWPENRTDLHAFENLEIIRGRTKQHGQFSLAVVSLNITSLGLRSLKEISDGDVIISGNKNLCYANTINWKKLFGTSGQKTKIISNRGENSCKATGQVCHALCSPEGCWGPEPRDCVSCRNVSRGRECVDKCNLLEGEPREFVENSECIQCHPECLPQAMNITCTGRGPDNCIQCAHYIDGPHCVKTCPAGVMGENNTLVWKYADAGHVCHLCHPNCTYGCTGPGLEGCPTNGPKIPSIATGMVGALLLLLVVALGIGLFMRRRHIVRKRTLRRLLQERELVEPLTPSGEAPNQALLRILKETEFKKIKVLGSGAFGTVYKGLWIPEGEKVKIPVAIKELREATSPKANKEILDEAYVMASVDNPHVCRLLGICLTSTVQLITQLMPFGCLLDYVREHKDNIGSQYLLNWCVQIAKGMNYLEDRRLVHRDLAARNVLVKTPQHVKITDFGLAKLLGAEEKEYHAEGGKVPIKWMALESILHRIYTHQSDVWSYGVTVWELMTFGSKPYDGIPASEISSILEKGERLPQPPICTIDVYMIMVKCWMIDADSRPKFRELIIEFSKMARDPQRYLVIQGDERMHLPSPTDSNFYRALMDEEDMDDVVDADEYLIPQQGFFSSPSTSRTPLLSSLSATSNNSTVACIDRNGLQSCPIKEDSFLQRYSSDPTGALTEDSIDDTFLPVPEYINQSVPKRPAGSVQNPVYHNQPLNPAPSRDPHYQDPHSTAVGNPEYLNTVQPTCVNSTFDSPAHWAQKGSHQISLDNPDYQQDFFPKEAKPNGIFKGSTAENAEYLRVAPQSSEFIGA

- inhibition [10]: 16%
- IC50 (A549 [11]): 9.5 µM
- inhibition [23]: 46.2%
SMILES: COc1cc2c(Nc3ccc(C#N)cc3)ncnc2cc1OCCCN1CCC(c2ccccc2)CC1
- Activity (HepG2 [1]): Dose-dependent effect
- Activity (HepG2 [2]): 198%
- Activity (HepG2 [3]): 88.3%
- IC50 [4]: 28 µM
- Activity (HepG2 [5]): 60.72%
- Activity (HepG2 [6]): 145%
- Activity (HepG2 [7]): 87%
- Activity (HepG2 [8]): 48.6%
- Activity (HepG2 [9]): 65.53%
- Activity (HepG2 [12]): 7.9%
- Activity (A549 [13]): 85.3%
- Activity (HepG2 [14]): 3.8%
- Activity (HepG2 [15]): 9.37%
- Activity (HepG2 [16]): 10.49%
- Activity (HepG2 [17]): 55.6%
- Activity (HepG2 [18]): 101%
- Activity (HepG2 [19]): Active
- viability at 10 µM (HepG2 [20]): 1.3%
- Activity (HepG2 [21]): 50.11%
- Activity (HepG2 [22]): 8.6%
- Activity (A549 [24]): 1.9%
- Activity (HepG2 [25]): 196%
- Activity (HepG2 [26]): 13.7%
